Assay results taken from ChEMBL document CHEMBL2311429, “Design, synthesis and crystallographic analysis of nitrile-based broad-spectrum peptidomimetic inhibitors for coronavirus 3C-like proteases” (Eur J Med Chem, 2013).
Activity calls are given as the source filed them. No cut-off for these calls is given here.

Columns and labels:
[1] = target: Replicase polyprotein 1ab (Severe acute respiratory syndrome-related coronavirus, UniProt P0C6X7); experiment: Inhibition of SARS coronavirus 3C-like protease pretreated for 5 mins before substrate addition by fluorimetry
Caspase-3 (Homo sapiens) = target: T1, Caspase-3 (Homo sapiens) (UniProt P42574); experiment: Inhibition of caspase3 (unknown origin) using Ac-DEVD-pNA as substrate at 0.5 to 256 uM after 90 mins by spectrophotometry
T1 sequence (whole entry): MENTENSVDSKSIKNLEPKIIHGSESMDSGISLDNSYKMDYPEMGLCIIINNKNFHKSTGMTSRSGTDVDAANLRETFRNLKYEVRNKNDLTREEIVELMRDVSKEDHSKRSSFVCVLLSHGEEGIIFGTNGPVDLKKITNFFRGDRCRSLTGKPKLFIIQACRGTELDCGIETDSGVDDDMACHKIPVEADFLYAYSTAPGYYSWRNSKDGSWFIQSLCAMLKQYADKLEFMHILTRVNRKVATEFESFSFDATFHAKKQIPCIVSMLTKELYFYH

[2] = Inhibition of […] bronchitis virus 3C-like protease pretreated for 5 mins before substrate addition by fluorimetry
Summary of the method: (§1)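 3CL protease (0.5-1 μM) preincubated 5 min with inhibitor (0.5-256 μM), then 35 μM fluorescent-protein substrate added; cleavage followed by fluorescence. IC50 from four-parameter logistic fit of activity versus inhibitor concentration.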

[3] = Inhibition of human coronavirus HKU1 3C-like protease pretreated for 5 mins before substrate addition by fluorimetry; summary of the method: as §1
[4] = Inhibition of human coronavirus OC43 3C-like protease pretreated for 5 mins before substrate addition by fluorimetry; summary of the method: as §1
[5] = Inhibition of human coronavirus […] 3C-like protease pretreated for 5 mins before substrate addition by fluorimetry; set-up: species or system Human coronavirus 229E; summary of the method: as §1

Compound | IC50 [1] [nM] | inhibition (Caspase-3 (Homo sapiens)) | IC50 [2] [nM] | IC50 [3] [nM] | IC50 [4] [nM] | IC50 [5] [nM]
CC(C)C[C@H](NC(=O)[C@@H](NC(=O)[C@H](C)NC(=O)[C@H](CO)NC(=O)[C@@H](NC(=O)OCc1ccccc1)[C@@H](C)O)C(C)C)C(=O)N[C@H](C#N)CCC(N)=O | 39000 |  |  |  |  | 
CC(C)C[C@H](NC(=O)[C@@H](NC(=O)[C@H](C)NC(=O)OCc1ccccc1)C(C)C)C(=O)N[C@H](C#N)CCC(N)=O |  | inactive | 1300 | 1300 | 1300 | 1300
Cc1cc(C(=O)N[C@@H](C)C(=O)N[C@H](C(=O)N[C@@H](CC(C)C)C(=O)N[C@H](C#N)CCC(N)=O)C(C)C)no1 | 49000 |  |  |  |  | 
